Assay results from publication PMC9365243 (Chemical Science, 2022).

Test system: human monocyte-derived macrophages
Test: Fluorophore uptake, fluorescence microscopy of macrophages
Type: cell-based
Conditions: 30 μM, 3 h, 37 °C, fluorescence microscopy (λex 492 nm, λem 518 nm)
Outline: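 Human monocyte-derived macrophages were incubated for 3 h with 30 μM free fluorophore or fluorophore-labelled oligopeptide, with DMSO alone as negative control. Cells were then imaged by fluorescence microscopy in the green channel (λex = 492 nm, λem = 518 nm) and in light field to find where the fluorophore sat.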

uptake into cells (fluorophore localization): not able to penetrate the cell membrane
SMILES: O=C(O)c1ccc2c(c1)C(=O)OC21c2ccc(O)cc2Oc2cc(O)ccc21 [5-FAM, 5-carboxy-fluorescein]
